Assay results from ChEMBL document CHEMBL1649111, “Restoration of susceptibility of intracellular methicillin-resistant Staphylococcus aureus to beta-lactams: comparison of strains, cells, and antibiotics” (Antimicrob Agents Chemother, 2008).
≈ marks a conversion by molar mass, not a printed value.

Experiments:
[1] = tested on: Staphylococcus aureus; experiment: Antimicrobial activity against hospital acquired methicillin-resistant Staphylococcus aureus N4120032 obtained from wound infection of patient by broth microdilution method at pH 5.5; type: functional
[2] = tested on: Staphylococcus aureus; experiment: (§1) Antimicrobial activity against hospital acquired methicillin-resistant and vancomycin-intermediate Staphylococcus aureus NRS18 obtained from wound, skin and soft tissue infection of patient infected in human THP-1 cells assessed as decrease in bacterial growth after 24 hrs at pH 5.5; type: functional, organism-based; details: NRS18, THP-1, 24 h
In short: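 Bacteria phagocytosed by unactivated human THP-1 macrophages, then incubated 24 h with extracellular antibiotic at about 0.01× to 100× the pH 5.5 broth MIC. CFU per mg cell protein counted against the original inoculum, n = 3. A Hill-equation fit (slope factor 1) gave Emin and Emax, extrapolated to infinitely low and high concentration, and EC50. Static concentration was graphically interpolated.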

[3] = tested on: Staphylococcus aureus; experiment: Antimicrobial activity against hospital acquired methicillin-resistant and vancomycin-intermediate Staphylococcus aureus NRS126 obtained from patient with bloodstream infection by broth microdilution method at pH 7.4; type: functional
In short: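 Minimal inhibitory concentration by broth microdilution at pH 7.4, read in mg/liter. The MRSA genotype was confirmed by mecA PCR, and the SCCmec subgroup was assigned by multiplex PCR.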

[4] = tested on: Staphylococcus aureus; experiment: as §1, with “VRS2” for “NRS18”, “increase” for “decrease”, “count from original inoculum at low compound concentration” for “growth”; type: functional
In short: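 Human THP-1 macrophages infected with each S. aureus strain. Cloxacillin added extracellularly at about 0.01× to 100× the broth MIC measured at pH 5.5, with gentamicin 0.5 mg/liter to stop extracellular growth. Incubated 24 h. CFU counted per mg cell protein as change from the post-phagocytosis inoculum, n = 3. Emin, Emax and EC50 from a Hill fit; static concentration by graphical interpolation.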

## Cc1onc(-c2ccccc2Cl)c1C(=O)N[C@@H]1C(=O)N2[C@@H]1SC(C)(C)[C@@H]2C(=O)O [CLOXACILLIN]
[1]
  MIC: 0.06 µg/mL (≈ 0.138 µM)
[2]
  EC50: 3.96 ×MIC
[3]
  MIC: 16 µg/mL (≈ 36.7 µM)
[4]
  log10cfu: 1.69
